Assay results pooled from the literature.
Compare with care: the assays were run in different laboratories.
LNPEP: Leucyl-cystinyl aminopeptidase (LNPEP, Homo sapiens, UniProt Q9UIQ6)
SLCO1B1: Solute carrier organic anion transporter family member 1B1 (SLCO1B1, Homo sapiens, UniProt Q9Y6L6)
MMP13: Collagenase 3 (MMP13, Homo sapiens, UniProt P45452)
Cruzipain: Cruzipain (Trypanosoma cruzi, UniProt P25779)
CYP3A4: Cytochrome P450 3A4 (CYP3A4, Homo sapiens, UniProt P08684)
PBRM1 bromodomain: Protein polybromo-1, bromodomain (PBRM1, Homo sapiens, UniProt Q86U86)
DSTYK: Dual serine/threonine and tyrosine protein kinase (DSTYK, Homo sapiens, UniProt Q6XUX3)
JAK1: Tyrosine-protein kinase JAK1 (JAK1, Homo sapiens, UniProt P23458)

O=S(=O)(Nc1cccc(-c2nnn[nH]2)c1)c1ccc(Cl)c2nonc12
IC50 (LNPEP; enzyme activity, inhibitor, fluorescence): 0.4 µM

CCn1c(-c2nc3ccc(C(=O)N4CCCC(N)C4)cc3n2C)cc2ccccc21 (stereo not shown)
IC50 (Muscarinic acetylcholine receptor M1 (CHRM1, Homo sapiens, UniProt P11229); calcium signal, antagonist, fluorescence): > 15.8 µM

N[C@@H](CC(=O)N1CCN(C(c2ccc(F)cc2)c2ccc(F)cc2)CC1)C(=O)N1Cc2ccccc2C1
IC50 (Lysosomal Pro-X carboxypeptidase (PRCP, Homo sapiens, UniProt P42785); enzyme activity, inhibitor): 8.43 µM

O=C(COc1ccc(Cl)cc1)N1CCN(Cc2ccc3c(c2)OCO3)CC1
IC50 (SLCO1B1; transporter uptake, inhibitor, fluorescence; CHO; 30 min, pH 7.4): 34.5 µM

Cn1nc(C(=O)NCc2ccc(C(=O)O)cc2)cc1-c1ccc2[nH]c(-c3cccnc3)cc2c1
IC50 (MMP13; enzyme activity, inhibitor, FRET): 0.0058 µM

O=C(O)c1cccnc1Nc1cccc(C(F)(F)F)c1
IC50 (SLCO1B1; transporter uptake, inhibitor, fluorescence; CHO; 30 min, pH 7.4): 3.7 µM

CC/C=C\C/C=C\C/C=C\C/C=C\C/C=C\CCCC(=O)O
IC50 (Polynucleotide kinase (pseT, Enterobacteria phage T4, UniProt P06855); enzyme activity, inhibitor): > 100 µM

O=S(=O)(Nc1cccc(-c2nnn[nH]2)c1)c1cc(C(F)(F)F)ccc1C(F)(F)F
IC50 (LNPEP; enzyme activity, inhibitor, fluorescence): 0.8 µM

Cc1ccc(C(C)C)c(O)c1
IC50 (gbr-2 (Haemonchus contortus, UniProt O46124); ion current, antagonist, two-electrode voltage clamp; oocytes): 1200 µM

Nc1ncnc2c1ncn2[C@@H]1O[C@H](CN(CC[C@H](N)C(=O)O)Cc2ccc3ccccc3c2)[C@@H](O)[C@H]1O
IC50 (Histone-lysine N-methyltransferase NSD2 (NSD2, Homo sapiens, UniProt O96028); enzyme activity, inhibitor): > 50 µM

C=CCOc1cccc2c1-c1c(c3c(n1C(C)C)CCCC3=O)C2=O
IC50 (Casein kinase II subunit alpha' (CSNK2A2, Homo sapiens, UniProt P19784, C336S); enzyme activity, inhibitor): 0.273 µM

Cc1ncc([N+](=O)[O-])n1CCO
IC50 (SLCO1B1; transporter uptake, inhibitor, fluorescence; CHO; 30 min, pH 7.4): > 100 µM

O=S(=O)(Nc1cccc(-c2nnn[nH]2)c1)c1c(F)cc(Br)cc1F
IC50 (LNPEP; enzyme activity, inhibitor, fluorescence): 7.5 µM

CC(C)C(NC(=O)c1ccco1)C(=O)NCC(c1ccco1)N1CCCCC1 (stereo not shown)
IC50 (Cruzipain; enzyme activity, inhibitor): 14 µM

Cc1noc(-c2cc3cc(-c4cc(C(=O)NCc5ccc(C(=O)O)cc5)nn4C)ccc3[nH]2)n1
IC50 (MMP13; enzyme activity, inhibitor, FRET): 0.00021 µM

O=C(NCCN1CCCC1)c1cc(-c2ccc(CN3CCOCC3)cc2)nc2ccc(F)cc12
IC50 (CYP3A4; enzyme activity, inhibitor; human, liver microsomes): > 100 µM

COc1ccc(NC(=O)COC(=O)C(CC(C)C)N2C(=O)C3CC=CCC3C2=O)cc1Cl (stereo not shown)
IC50 (Cruzipain; enzyme activity, inhibitor, fluorescence): 0.9 µM

O=S(=O)(Nc1cccc(-c2nnn[nH]2)c1)c1ccc(F)c(F)c1
IC50 (LNPEP; enzyme activity, inhibitor, fluorescence): 12.1 µM

Cc1ncsc1-c1ccc(CNC(=O)[C@@H]2C[C@@H](O)CN2C(=O)[C@@H](NC(=O)C2(F)CC2)C(C)(C)C)c(OCCOc2ccc(CN3CCN(c4cc(-c5ccccc5O)nnc4N)CC3)cc2)c1
IC50 (PBRM1 bromodomain; cell-free assay, TR-FRET): 0.504 µM

CCOC(=O)[C@H](CCc1ccccc1)N[C@@H](C)C(=O)N1[C@H](C(=O)O)C[C@@H]2CCC[C@@H]21
IC50 (SLCO1B1; transporter uptake, inhibitor, fluorescence; CHO; 30 min, pH 7.4): 4 µM

O=S(=O)(Nc1cccc(-c2nnn[nH]2)c1)c1scc2ccccc12
IC50 (LNPEP; enzyme activity, inhibitor, fluorescence): 10.9 µM

Clc1ccc2[nH]c3c(NCCCN4CCOCC4)ncnc3c2c1
IC50 (Cruzipain; enzyme activity, inhibitor): 13 µM

O=S(=O)(Nc1cccc(-c2nnn[nH]2)c1)c1cc2ccccc2s1
IC50 (LNPEP; enzyme activity, inhibitor, fluorescence): 5.9 µM

Fc1ccc(Nc2c(-c3ccccn3)nc3ccc(C4CC4)cn23)cc1
IC50 (CYP3A4; enzyme activity, inhibitor): 1.6 µM

O=c1ccc2c(OCCCCOc3ccccc3)c3ccoc3c(O)c2o1
IC50 (Potassium voltage-gated channel subfamily A member 3 (Kcna3, Mus musculus, UniProt P16390); ion current, inhibitor, patch clamp): 0.159 µM

Nc1nc(N)c2nc(CNc3cccc4ccccc34)cnc2n1
IC50 (CYP3A4; enzyme activity, inhibitor, luciferase): 66.1 µM

c1ccc(/C(=N\Nc2nc3ccccc3s2)c2ccccn2)cc1
IC50 (E3 ubiquitin-protein ligase Mdm2 (MDM2, Homo sapiens, UniProt Q00987); protein-protein interaction, inhibitor): 13 µM

Cc1noc(-c2cc3cc(-c4nc(C(=O)NCc5ccc(=O)[nH]c5)[nH]c4C)ccc3[nH]2)n1
IC50 (MMP13; enzyme activity, inhibitor, FRET): 0.00033 µM

Nc1ncc2c(n1)-c1c([nH]c3ccc(-c4ccc(F)cc4)cc13)CCC2
IC50 (DSTYK; enzyme activity, inhibitor, radiometric): 3.9 µM

Cc1noc(-c2cc3cc(-c4nc(C(=O)NCc5cccnc5)[nH]c4C)ccc3[nH]2)n1
IC50 (MMP13; enzyme activity, inhibitor, FRET): 0.00064 µM

Oc1c2ccccc2c2c3c(cccc13)N=N2
IC50 (JAK1; enzyme activity, inhibitor): 0.974 µM

CCCC[C@H](NC(=O)C1CN(C)C1)c1ncc(-c2cc3ccccc3nc2OC)[nH]1
IC50 (Histone deacetylase 11 (HDAC11, Homo sapiens, UniProt Q96DB2); enzyme activity, inhibitor): > 30 µM

CCn1ncc2c1-c1cnc(N)c(c1)O[C@H](C)c1cc(F)ccc1-c1nn(C)nc1C2
IC50 (DSTYK; enzyme activity, inhibitor, radiometric): 0.583 µM

CC[C@@H](C(=O)Nc1ccc(C(N)=O)c(F)c1)n1cc(OC)c(-c2cc(Cl)ccc2-n2cc(C(F)(F)F)nn2)cc1=O
IC50 (Coagulation factor XII (F12, Homo sapiens, UniProt P00748); enzyme activity, inhibitor): > 2 µM

C[C@]12CC[C@@H]3c4ccc(OS(=O)(=O)O)cc4CC[C@H]3[C@@H]1CCC2=O
IC50 (SLCO1B1; transporter uptake, inhibitor, fluorescence; CHO; 30 min, pH 7.4): 0.06 µM

CC(C)[C@H](CO)Nc1nc(Nc2cccc(Cl)c2)c2ncn(C(C)C)c2n1
IC50 (Serine/threonine-protein kinase PAK 4 (PAK4, Homo sapiens, UniProt O96013); enzyme activity, inhibitor; lysate): > 10 µM

Cn1nc(C(=O)NCc2ccc(C(=O)O)cc2)cc1-c1ccc2[nH]c(-c3cncnc3)cc2c1
IC50 (MMP13; enzyme activity, inhibitor, FRET): 0.0068 µM

COc1ccc2c(Oc3ccc4c(C(=O)Nc5ccccc5N)cccc4c3)ccnc2c1
IC50 (JAK1; enzyme activity, inhibitor): > 0.5 µM

CCOc1ccc2c(-c3cc(C)nc(Nc4cc(OC)cc(C(F)(F)F)c4)n3)cnn2n1
IC50 (Dual specificity protein kinase CLK2 (CLK2, Homo sapiens, UniProt P49760); enzyme activity, inhibitor): > 10 µM

CCC1CN(C(=O)NCC(F)(F)F)CC1c1nc(N)nc2[nH]ccc12 (stereo not shown)
IC50 (JAK1; enzyme activity, inhibitor, ADP detection): 9.6 µM

CCNC(=O)c1nc(-c2ccc3[nH]c(-c4nc(C)no4)cc3c2)c(C)[nH]1
IC50 (MMP13; enzyme activity, inhibitor, FRET): 0.011 µM

Cc1ncsc1-c1ccc(CNC(=O)[C@@H]2C[C@H](O)CN2C(=O)[C@@H](NC(=O)C2(F)CC2)C(C)(C)C)c(OCCc2ccc(CN3CCN(c4cc(-c5ccccc5O)nnc4N)CC3)cc2)c1
IC50 (PBRM1 bromodomain; cell-free assay, TR-FRET): 1.1 µM

CCOCc1nc(O)c(-c2nnc(Cc3ccc(Cl)cn3)o2)c(O)c1-c1c(OC)cccc1OC
IC50 (5-hydroxytryptamine receptor 4 (HTR4, Homo sapiens, UniProt Q13639); ligand displacement, radioligand): > 30 µM

CC(C)c1cc(NC(=O)Nc2ccc(F)c(F)c2)n(-c2ccccc2)n1
IC50 (Kir3.1/Kir3.4 (Homo sapiens, UniProt P48544+P48549); enzyme activity in cells, inhibitor): 4.1 µM

Cc1ccc(S(=O)(=O)Nc2cccc(-c3nnn[nH]3)c2)cc1C(F)(F)F
IC50 (LNPEP; enzyme activity, inhibitor, fluorescence): 2.3 µM

NC(=O)c1ccc[n+]([C@@H]2O[C@H](COP(=O)([O-])OP(=O)(O)OC[C@H]3O[C@@H](n4cnc5c(N)ncnc54)[C@H](O)[C@@H]3O)[C@@H](O)[C@H]2O)c1
IC50 (Protein mono-ADP-ribosyltransferase PARP8 (Homo sapiens, UniProt Q8N3A8); enzyme activity, inhibitor): 377 µM
